Legend:
[1] = system: SMB; assay: Antiprion activity in mouse SMB cells assessed as reduction in PrPSc level at 2 uM after 3 days by dot blot assay relative to control; assay type: cell-based; design: scale not given: the % may be the effect or the level left
Procedure, shortened: (§1)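 Compound was added at a final 20.0 or 2.0 µM, then incubated 3 days (ScN2a at 37 °C, SMB at 35 °C). Lysates were dot-blotted to PVDF, treated with proteinase K (25 µg/ml, 90 min, 37 °C) and denatured with guanidinium thiocyanate. PrPres was probed with rabbit 1023 antiserum and detected by ECL. Signal is relative to untreated control (100%), from three independent experiments.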

[2] = system: SMB; assay: Antiprion activity in mouse SMB cells assessed as reduction in PrPSc level at 20 uM after 3 days by dot blot assay relative to control; assay type: cell-based; design: scale not given: the % may be the effect or the level left; procedure, shortened: as §1
[3] = Antiprion activity in mouse SMB cells assessed as reduction in PrPSc level after 3 days by dot blot assay relative to control; assay type: cell-based; details: 72 h
[4] = system: ScN2a; assay: Antiprion activity in mouse ScN2a cells assessed as reduction in PrPSc level at 2 uM after 3 days by dot blot assay relative to control; assay type: cell-based; design: scale not given: the % may be the effect or the level left; procedure, shortened: as §1
[5] = Inhibition of mouse recombinant alexa fluor 488-labeled PrPC expressed in Escherichia coli BL21(DE3) RIL assessed as inhibition of association with PrPSc measured for 10 secs by SIFT-based confocal microscopy
Procedure, shortened: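 SIFT assay: Alexa-488-labelled mouse rPrP and Alexa-647-labelled L42 antibody (each about 2–6 nM) were mixed with diluted human PrPSc and compound in 20 mM potassium phosphate pH 6 with 0.1% Nonidet P40. Dilution series 0.1–100 µM. Read by dual-colour confocal FIDA as 2D intensity histograms, with cut-offs set from controls. EC50 is half-maximal inhibition of rPrP binding to PrPSc.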

[6] = system: ScN2a; assay: Antiprion activity in mouse ScN2a cells assessed as reduction in PrPSc level at 20 uM after 3 days by dot blot assay relative to control; assay type: cell-based; design: scale not given: the % may be the effect or the level left; procedure, shortened: as §1
[7] = Antiprion activity in mouse ScN2a cells assessed as reduction in PrPSc level after 3 days by dot blot assay relative to control; assay type: cell-based; details: 72 h

CCCCNC(=O)c1cc(NC(=O)CN2CCCCC2)ccc1Oc1ccc(C(F)(F)F)cc1
Activity [1]: 80%
Activity [2]: 53%
EC50 [3]: 30 µM
Activity [4]: 35%
EC50 ([5]; read-out: EC50): 70 µM
Activity [6]: 17%
EC50 [7]: 2.08 µM

C#CCOc1ccc(NC(=O)CN2CCCCC2)cc1C(=O)NCCCC
Activity [1]: 70%
Activity [2]: 66%
EC50 [3]: 97.2 µM
Activity [4]: 76%
EC50 [5]: Not Active
Activity [6]: 37%
EC50 [7]: 9.28 µM

CCCCNC(=O)c1cc(NC(=O)CN2CCCCC2)ccc1Oc1ccc(OC)cc1
Activity [1]: 83%
Activity [2]: 82%
EC50 [3]: > 1000 µM
Activity [4]: 49%
EC50 ([5]; read-out: EC50): 150 µM
Activity [6]: 28%
EC50 [7]: 3.56 µM

CCCCNC(=O)c1cc(NC(=O)CN2CCCCC2)ccc1Oc1ccc(F)cc1
Activity [1]: 61%
Activity [2]: 81%
EC50 [3]: > 1000 µM
Activity [4]: 35%
EC50 ([5]; read-out: EC50): 70 µM
Activity [6]: 32%
EC50 [7]: 2.93 µM

CCCCNC(=O)c1cc(NC(=O)CN2CCCC2)ccc1Oc1ccccc1
Activity [1]: 92%
Activity [2]: 82%
EC50 [3]: > 1000 µM
Activity [4]: 48%
EC50 ([5]; read-out: EC50): 200 µM
Activity [6]: 41%
EC50 [7]: 5.52 µM

C#CCOc1ccc(NC(=O)CN2CCCC2)cc1C(=O)NCCCC
Activity [1]: 74%
Activity [2]: 65%
EC50 [3]: 99.2 µM
Activity [4]: 43%
EC50 [5]: Not Active
Activity [6]: 32%
EC50 [7]: 3.52 µM

CCCCNC(=O)c1cc(NC(=O)CN2CCCC2)ccc1Oc1ccc(C(F)(F)F)cc1
Activity [1]: 50%
Activity [2]: 41%
EC50 [3]: 5.81 µM
Activity [4]: 26%
EC50 ([5]; read-out: EC50): 40 µM
Activity [6]: 12%
EC50 [7]: 1.61 µM

CCCCNC(=O)c1cc(NC(=O)CN2CCCCC2)ccc1Oc1ccccc1C(F)(F)F
Activity [1]: 75%
Activity [2]: 55%
EC50 [3]: 30.6 µM
Activity [4]: 39%
EC50 ([5]; read-out: EC50): 70 µM
Activity [6]: 12%
EC50 [7]: 2.04 µM

CCCCNC(=O)c1cc(NC(=O)CN2CCCC2)ccc1Oc1ccc(F)cc1
Activity [1]: 57%
Activity [2]: 92%
EC50 [3]: > 1000 µM
Activity [4]: 45%
EC50 ([5]; read-out: EC50): 200 µM
Activity [6]: 39%
EC50 [7]: 4.7 µM

CCCCNC(=O)c1cc(NC(=O)CN2CCCC2)ccc1OC(C)C
Activity [1]: 59%
Activity [2]: 48%
EC50 [3]: 10.8 µM
Activity [4]: 42%
EC50 [5]: Not Active
Activity [6]: 24%
EC50 [7]: 2.76 µM

CCCCNC(=O)c1cc(NC(=O)CN2CCCC2)ccc1Oc1ccccc1C(F)(F)F
Activity [1]: 61%
Activity [2]: 54%
EC50 [3]: 16.5 µM
Activity [4]: 16%
EC50 ([5]; read-out: EC50): 25 µM
Activity [6]: 15%
EC50 [7]: 1.42 µM

CCCCNC(=O)c1cc(NC(=O)CN2CCCCC2)ccc1Oc1ccc(C)cc1
Activity [1]: 86%
Activity [2]: 86%
EC50 [3]: > 1000 µM
Activity [4]: 36%
EC50 ([5]; read-out: EC50): 40 µM
Activity [6]: 26%
EC50 [7]: 2.57 µM

CCCCNC(=O)c1cc(NC(=O)CN2CCCC2)ccc1OC1CCCCC1
Activity [1]: 67%
Activity [2]: 38%
EC50 [3]: 7.81 µM
Activity [4]: 38%
EC50 ([5]; read-out: EC50): 200 µM
Activity [6]: 32%
EC50 [7]: 3.14 µM

CCCCNC(=O)c1cc(NC(=O)CN2CCCCC2)ccc1Oc1ccc(C(C)C)cc1
Activity [1]: 72%
Activity [2]: 46%
EC50 [3]: 13.8 µM
Activity [4]: 43%
EC50 ([5]; read-out: EC50): 15 µM
Activity [6]: 13%
EC50 [7]: 2.22 µM

CCCCNC(=O)c1cc(NC(=O)CN2CCCC2)ccc1Oc1ccc(Cl)cc1
Activity [1]: 68%
Activity [2]: 46%
EC50 [3]: 12.3 µM
Activity [4]: 25%
EC50 ([5]; read-out: EC50): 55 µM
Activity [6]: 16%
EC50 [7]: 1.7 µM

CCCCNC(=O)c1cc(NC(=O)CN2CCCC2)ccc1Oc1ccc(OC)cc1
Activity [1]: 74%
Activity [2]: 75%
EC50 [3]: 866 µM
Activity [4]: 36%
EC50 ([5]; read-out: EC50): 198 µM
Activity [6]: 31%
EC50 [7]: 2.92 µM

CCCCNC(=O)c1cc(NC(=O)CN2CCCC2)ccc1Oc1ccc(C(C)C)cc1
Activity [1]: 73%
Activity [2]: 48%
EC50 [3]: 16.3 µM
Activity [4]: 32%
EC50 ([5]; read-out: EC50): 18 µM
Activity [6]: 20%
EC50 [7]: 2.08 µM

CCCCNC(=O)c1cc(NC(=O)CN2CCCC2)ccc1Oc1ccc(OCCCC)cc1
Activity [1]: 82%
Activity [2]: 58%
EC50 [3]: 53.6 µM
Activity [4]: 52%
EC50 ([5]; read-out: EC50): 30 µM
Activity [6]: 19%
EC50 [7]: 2.98 µM

CCCCNC(=O)c1cc(NC(=O)CN2CCCCC2)ccc1Oc1ccc(Cl)cc1
Activity [1]: 68%
Activity [2]: 49%
EC50 [3]: 15 µM
Activity [4]: 35%
EC50 ([5]; read-out: EC50): 20 µM
Activity [6]: 21%
EC50 [7]: 2.25 µM

CCCCNC(=O)c1cc(NC(=O)CN2CCCCC2)ccc1Oc1ccccc1
Activity [1]: 65%
Activity [2]: 75%
EC50 [3]: 501 µM
Activity [4]: 50%
EC50 ([5]; read-out: EC50): 200 µM
Activity [6]: 30%
EC50 [7]: 3.86 µM

CCCCNC(=O)c1cc(NC(=O)CN2CCCC2)ccc1OC12CC3CC(CC(C3)C1)C2
Activity [1]: 77%
Activity [2]: 42%
EC50 [3]: 12.4 µM
Activity [4]: 34%
EC50 ([5]; read-out: EC50): 80 µM
Activity [6]: 16%
EC50 [7]: 2 µM

CCCCNC(=O)c1cc(NC(=O)CN2CCCCC2)ccc1OC12CC3CC(CC(C3)C1)C2
Activity [1]: 54%
Activity [2]: 36%
EC50 [3]: 5.22 µM
Activity [4]: 27%
EC50 ([5]; read-out: EC50): 50 µM
Activity [6]: 12%
EC50 [7]: 1.65 µM

CCCCNC(=O)c1cc(NC(=O)CN2CCCC2)ccc1Oc1ccc(C)cc1
Activity [1]: 61%
Activity [2]: 55%
EC50 [3]: 18.9 µM
Activity [4]: 32%
EC50 ([5]; read-out: EC50): 70 µM
Activity [6]: 13%
EC50 [7]: 1.83 µM

CCCCNC(=O)c1cc(NC(=O)CN2CCCCC2)ccc1OC1CCCCC1
Activity [1]: 76%
Activity [2]: 65%
EC50 [3]: 108 µM
Activity [4]: 37%
EC50 ([5]; read-out: EC50): 80 µM
Activity [6]: 22%
EC50 [7]: 2.39 µM

CCCCNC(=O)c1cc(NC(=O)CN2CCCCC2)ccc1Oc1ccc(OCCCC)cc1
Activity [1]: 76%
Activity [2]: 52%
EC50 [3]: 24.3 µM
Activity [4]: 61%
EC50 ([5]; read-out: EC50): 50 µM
Activity [6]: 21%
EC50 [7]: 3.73 µM

CCCCNC(=O)c1cc(NC(=O)CN2CCCCC2)ccc1OC(C)C
Activity [1]: 58%
Activity [2]: 72%
EC50 [3]: 161 µM
Activity [4]: 78%
EC50 [5]: Not Active
Activity [6]: 29%
EC50 [7]: 6.86 µM

Source: ChEMBL document CHEMBL2062371, “Synthesis of benzamide derivatives and their evaluation as antiprion agents” (Bioorg Med Chem, 2012)
